ChEMBL document CHEMBL1123641, “Antiulcer agents. 2. Gastric antisecretory, cytoprotective, and metabolic properties of substituted imidazo[1,2-a]pyridines and analogues” (J Med Chem, 1987)
The source made the active and inactive calls. No cut-off for these calls is given here.

Legend:
[1] = test system: Rattus norvegicus; assay: Antisecretory activity in pylorus ligated rats at a 40 mg/kg dose administered intraperitoneally; format: functional; conditions: ip, route intraperitoneal
Method in brief: (§1)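 Pylorus-ligated rats, six per compound and eight controls. Compound given intraperitoneally at 40 mg/kg at the time of ligation. Reduction in acid output measured over 4 h.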

[2] = test system: Canis familiaris; assay: Antisecretory activity in histamine stimulated dogs at 8 mg/kg dose administered orally; format: functional; conditions: Canis lupus familiaris, route oral
Method in brief: (§2)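 Heidenhain pouch mongrel dogs, histamine-stimulated acid secretion. Compound given orally at 2–8 mg/kg. Reduction in acid output is relative to the same animal's own nondrug control, since histamine response depends on pouch size. Usually a single dog per compound. Oral ED50 is the dose reducing acid output to 50% of control.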

[3] = test system: Canis familiaris; assay: Antisecretory activity in histamine stimulated dogs at 2 mg/kg dose administered intravenously; format: functional; conditions: Canis lupus familiaris, route intravenous
Method in brief: (§3)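 Adult mongrel dogs with surgically prepared Heidenhain pouches, acid secretion stimulated with histamine. Compound given intravenously (0.1-5 mg/kg range). Acid output reduction is expressed relative to the nondrug-treated control value in the same animal, each dog serving as its own control. Unless noted otherwise, one dog per compound. ED50 is the iv dose reducing acid output to 50% of control.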

[4] = test system: Canis familiaris; assay: Antisecretory activity in histamine stimulated dogs at 1 mg/kg dose administered intravenously; format: functional; conditions: Canis lupus familiaris, route intravenous; method in brief: as §3
[5] = species on record: Rattus norvegicus; assay: Cytoprotective activity in rats against the ethyl alcohol stimulated ulcers measured as effective dose; format: functional
Method in brief: (§4)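 Rats were dosed orally at 1–30 mg/kg, 30 min before an oral challenge of absolute ethanol. Ethanol-induced gastric lesions were scored 1 h later, and an effective dose was estimated.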

[6] = test system: Canis familiaris; assay: percentage inhibition of acid secretion in histamine stimulated dogs at a dose of 0.2 mg/kg; format: functional; conditions: Canis lupus familiaris
[7] = test system: Canis familiaris; assay: Antisecretory activity in histamine stimulated dogs at 4 mg/kg dose administered orally; format: functional; conditions: Canis lupus familiaris, route oral; method in brief: as §2
[8] = test system: Canis familiaris; assay: Antisecretory activity in histamine stimulated dogs at 2 mg/kg dose administered orally; format: functional; conditions: Canis lupus familiaris, route oral; method in brief: as §2
[9] = test system: Canis familiaris; assay: Antisecretory activity in histamine stimulated dogs at 0.1 mg/kg dose administered intravenously; format: functional; conditions: Canis lupus familiaris, route intravenous; method in brief: as §3
[10] = test system: Canis familiaris; assay: Antisecretory activity in histamine stimulated dogs at 5 mg/kg dose administered intravenously; format: functional; conditions: Canis lupus familiaris; route intravenous; method in brief: as §3
[11] = test system: Canis familiaris; assay: percentage inhibition of acid secretion in histamine stimulated dogs at a dose of 0.05 mg/kg; format: functional; conditions: Canis lupus familiaris
[12] = test system: Canis familiaris; assay: Antisecretory activity in histamine stimulated dogs at 5 mg/kg dose administered orally; format: functional; conditions: Canis lupus familiaris; route oral; method in brief: as §2
[13] = test system: Canis familiaris; assay: percentage inhibition of acid secretion in histamine stimulated dogs at a dose of 0.4 mg/kg; format: functional; conditions: Canis lupus familiaris
[14] = test system: Canis familiaris; assay: Antisecretory activity in histamine stimulated dogs at 5 mg/kg dose administered orally measured as 50% effective concentration; format: functional; conditions: Canis lupus familiaris, route oral; method in brief: as §2
[15] = species on record: Canis familiaris; conditions: Canis lupus familiaris
[16] = test system: Canis familiaris; assay: The oral dose of cimetidine required to reduce acid output to 50% of control value in histamine stimulated dogs; conditions: Canis lupus familiaris
[17] = species on record: Rattus norvegicus; assay: animal or person; conditions: Canis lupus familiaris, in Rattus norvegicus, ip, 4 h
[18] = test system: Canis familiaris; assay: The intravenous dose of cimetidine required to reduce acid output to 50% of control value in histamine stimulated dogs; conditions: Canis lupus familiaris
[19] = species on record: Rattus norvegicus; assay: Cytoprotective activity in rats against the ethyl alcohol stimulated ulcers measured as effective dose; In active; format: functional, organism-based; method in brief: as §4
[20] = test system: Rattus norvegicus; assay: Antisecretory activity in pylorus ligated rats at 40 mg/kg dose administered intraperitoneal; format: functional; conditions: ip; method in brief: as §1
[21] = test system: Canis familiaris; assay: Antisecretory activity in histamine stimulated dogs following 5 mg/kg i.v. administration.; format: functional; conditions: Canis lupus familiaris, route intravenous; method in brief: as §3
[22] = test system: Rattus norvegicus; assay: Antisecretory activity in pylorus ligated rats at 40 mg/kg dose administered intraperitoneally; conditions: ip

| SMILES | inhibition in vivo at 40 mg/kg [1] [%] | inhibition in vivo at 8 mg/kg [2] [%] | inhibition in vivo at 2 mg/kg [3] [%] | inhibition in vivo at 1 mg/kg [4] [%] | ED50 [5] [mg/kg] | inhibition in vivo at 4 mg/kg [7] [%] | inhibition in vivo at 2 mg/kg [8] [%] | ED50 [10] [mg/kg] | other results |
| --- | --- | --- | --- | --- | --- | --- | --- | --- | --- |
| Nc1cnc2c(OCc3ccccc3)cccn12 | 32 | 43 | 81 | 49 | 9.1 | – | – | – | – |
| Cc1nc2c(OCc3ccccc3)cccn2c1N | 99 | 96 | 97 | – | 6 | 74 | 50 | 0.1 | inhibition in vivo at 0.2 mg/kg [6]: 41%; inhibition in vivo at 0.1 mg/kg [9]: 55%; inhibition in vivo at 0.05 mg/kg [11]: 15%; ED50 [12]: 2 mg/kg |
| Cc1ccn2c(CC#N)c(C)nc2c1OCc1ccccc1 | 99 | 59 | 90 | 74 | 13 | 20 | 8 | 0.53 | inhibition in vivo at 0.2 mg/kg [6]: 1%; inhibition in vivo at 0.4 mg/kg [13]: 39%; ED50 [14]: 7.8 mg/kg |
| Cc1nc2c(OCc3ccc(Cl)cc3)cccn2c1N | 66 | 92 | – | 74 | 2.2 | 81 | 32 | – | – |
| CN/C(=N\CCSCc1nc[nH]c1C)NC#N [CIMETIDINE] | – | – | – | – | – | – | – | – | ED50 [15]: inactive; ED50 [16]: 1.25 mg/kg; ED50 [17]: 26.1 mg/kg; ED50 [18]: 0.66 mg/kg |
| Cc1nc2c(CCc3ccccc3)cccn2c1N | 47 | 52 | 71 | 46 | 9 | 41 | 19 | – | – |
| CC(=O)Oc1c(C)nc2c(CCc3ccccc3)cccn12 | 64 | – | 6 | – | – | – | – | – | ED50 [19]: inactive |
| Cc1nc2c(OCc3cccs3)cccn2c1N | 70 | 86 | 77 | – | 5 | 80 | 30 | – | inhibition in vivo at 0.1 mg/kg [9]: 12% |
| Cc1nc2cccc(CCc3ccccc3)n2c1N | – | – | – | – | 14 | – | – | – | inhibition in vivo at 40 mg/kg [20]: 40% |
| Cc1nc2c(OCc3ccccc3)nccn2c1N | 79 | 70 | 65 | 56 | 5 | 69 | 63 | 0.8 | inhibition in vivo at 0.2 mg/kg [6]: 15%; inhibition in vivo at 0.4 mg/kg [13]: 41%; ED50 [12]: 1.4 mg/kg |
| CCc1nc2c(OCc3ccccc3)cccn2c1N | 83 | 59 | – | 72 | 5.2 | – | – | – | – |
| Cc1nc2c(OCc3ccccc3)cccn2c1CC#N | 98 | 77 | 95 | 83 | 3 | 42 | 20 | 0.09 | ED50 at 5 mg/kg ([14]; dose 5 mg/kg): 4.4 mg/kg; inhibition in vivo at 0.1 mg/kg [9]: 49%; inhibition in vivo at 5 mg/kg [21]: 99% |
| COc1c(C)nc2c(CCc3ccccc3)cccn12 | – | – | 0 | – | 20 | – | – | – | inhibition in vivo at 40 mg/kg [22]: 45% |
